Published values gathered from unrelated publications.
Compare with care: the assays were run in different laboratories.
Read-out: ABTS scavenging

Compound	test	IC50
COc1cc(-c2oc3cc(O[C@@H]4O[C@H](CO)[C@@H](O)[C@H](O)[C@H]4O)cc(O)c3c(=O)c2O[C@@H]2O[C@H](CO)[C@@H](O)[C@H](O)[C@H]2O)ccc1O	absorbance	41.7 µM
O=C(Cc1c[nH]c2ccccc12)Nc1ccc(F)cc1F		1.31 µM
COc1cc(-c2oc3cc(O)cc(O)c3c(=O)c2O[C@@H]2O[C@H](CO)[C@@H](O)[C@H](O)[C@H]2O)ccc1O	absorbance	15.3 µM
Cc1c(C)c2c(c(C)c1O)CC[C@@](C)(CCC[C@H](C)CCC[C@H](C)CCCC(C)C)O2		8.37 µg/mL
Cc1ccc(NC(=O)Cc2c[nH]c3ccccc23)c(C)c1		1.9 µM
COc1ccc(-c2nc3cc([N+](=O)[O-])ccc3[nH]2)cc1OCc1ccccc1	absorbance	1.76 µM
O=C(OC[C@H]1O[C@@H](OC(=O)c2cc(O)c(O)c(O)c2)[C@H](OC(=O)c2cc(O)c(O)c(O)c2)[C@@H](OC(=O)c2cc(O)c(O)c(O)c2)[C@@H]1O)c1cc(O)c(O)c(O)c1	absorbance	3.59 µM
Cc1cc2nc(-c3ccccc3OCc3ccccc3)[nH]c2cc1C	absorbance	1.78 µM
COC(=O)c1cc(O)c(O)c(O)c1	absorbance	14.2 µM
Fc1ccc2[nH]c(-c3cccc(OCc4ccccc4)c3)nc2c1	absorbance	1.85 µM
CCCCOc1ccc(NC(=O)Cc2c[nH]c3ccccc23)cc1		1.78 µM
COc1ccc(-c2nc3cc(Cl)ccc3[nH]2)cc1OCc1ccccc1	absorbance	1.75 µM
CSc1cccc(NC(=O)Cc2c[nH]c3ccccc23)c1		1.52 µM
Clc1ccc2[nH]c(-c3ccccc3OCc3ccccc3)nc2c1	absorbance	1.78 µM
CCCCCCCCOc1ccc(NC(=O)Cc2c[nH]c3ccccc23)cc1		1.8 µM
